The species entered for one assay is Rattus norvegicus. In words: Stimulation of phosphoinositide (PI) metabolism in rat cortex at 100 uM. It counts as functional. In a few lines:
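Rat cerebral cortex slices cross-chopped at 300 μm, preincubated in oxygenated Krebs-Henseleit buffer at 37 °C. Labeled 30 min with 0.3 mM [3H]inositol and 10 mM LiCl, then 45 min with agonist at 100 μM, or buffer for basal. Stopped with CHCl3/MeOH. Total [3H]inositol phosphates isolated on anion-exchange cartridges and counted. Given as % above basal; mean ± SEM, three independent experiments.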

For assay [1], the target named is Muscarinic acetylcholine receptor. The assay can be described thus: Affinity for muscarinic receptor in rat brain was measured by inhibition of [3H](R)-quinuclidinyl benzilate (QNB) binding. It counts as tissue-based.
In assay [2] the target is T1, Muscarinic acetylcholine receptor M1 (Rattus norvegicus, UniProt P08482).
T1 sequence (P08482 whole entry): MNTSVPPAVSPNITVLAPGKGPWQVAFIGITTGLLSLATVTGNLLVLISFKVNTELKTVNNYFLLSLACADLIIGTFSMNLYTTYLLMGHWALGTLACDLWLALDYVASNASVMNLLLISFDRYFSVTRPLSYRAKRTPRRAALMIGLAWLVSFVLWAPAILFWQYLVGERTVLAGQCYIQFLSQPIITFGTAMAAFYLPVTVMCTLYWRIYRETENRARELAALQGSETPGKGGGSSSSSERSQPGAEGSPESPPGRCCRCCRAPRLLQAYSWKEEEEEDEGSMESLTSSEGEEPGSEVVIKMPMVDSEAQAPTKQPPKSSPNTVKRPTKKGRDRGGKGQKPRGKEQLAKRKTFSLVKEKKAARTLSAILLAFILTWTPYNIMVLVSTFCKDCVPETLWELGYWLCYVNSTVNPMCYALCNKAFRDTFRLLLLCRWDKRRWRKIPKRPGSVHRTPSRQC
The assay can be described thus: (§1) Affinity for muscarinic receptor M1 in rat brain was measured by inhibition of [3H](R)-quinuclidinyl benzilate (QNB) binding. It counts as tissue-based. An outline of the steps: (§2)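 Competition against 50 pM [3H]-(R)-QNB in rat brain membrane suspension, about 10 pM receptors (4 mg/mL protein), 40 mM Na/K phosphate pH 7.4, varying compound concentrations. Incubation 2.0 h at room temperature, then glass fiber filtration and two cold buffer washes. Nonspecific binding with 1000-fold excess atropine. IC50 from Hill plots; mean ± SEM, three independent experiments in triplicate.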

Assay [3] has as its target Muscarinic acetylcholine receptor. The description is as §1. It counts as tissue-based. In a few lines: as §2

Each structure is given as a SMILES string.

`CC(C)OC(=O)C1CN=CNC1.Cl` (stereo unspecified): in the assay filed under Rattus norvegicus, the PI metabolism is given as 7.2%. On to `CCOC(=O)C1CCC(N)=NC1.Cl` (stereo unspecified), for which the PI metabolism in the assay listed under Rattus norvegicus was found to be 31%. In addition, the IC50 in assay [1] was found to be 4.3 µM. `COC(=O)C1CN=C(N)NC1.Cl` (stereo unspecified): in the assay filed under Rattus norvegicus, the PI metabolism was 81%. Also, in assay [1], the 50% inhibitory concentration (IC50) was found to be 22 µM. The like results for `CCCOC(=O)C1CCC(N)=NC1.Cl` (stereo unspecified) were, in that order, 51% and 1.7 µM.

Consider `CC(C)OC(=O)C1CN=C(N)NC1.Cl` (stereo unspecified), for which the PI metabolism in the assay listed under Rattus norvegicus was found to be 23%. The compound further had an IC50 in assay [1] of 29 µM. Regarding `COC(=O)C1CN=CNC1.Cl` (stereo unspecified), the PI metabolism in the assay filed under Rattus norvegicus worked out at 110%. With `C#CCOC(=O)C1CCC(N)=NC1.Cl` (stereo unspecified), the PI metabolism in the assay listed under Rattus norvegicus amounted to 120%. Besides, the half-inhibitory concentration (IC50) in assay [1] stood at 2.3 µM.

Take `COC(=O)C1CCCN=C1N.Cl` (stereo unspecified): the PI metabolism in the assay filed under Rattus norvegicus is recorded as -5.5%. The compound also returned a 50% inhibitory concentration (IC50) in assay [2] of 320 µM. `COC(=O)C1CCN=C(N)N1.Cl` (stereo unspecified) came in with a half-inhibitory concentration (IC50) in assay [3] of 4.3 mM. `CCOC(=O)C1CN=CNC1.Cl` (stereo unspecified): in the assay listed under Rattus norvegicus, the PI metabolism amounted to 150%. Take `C#CCOC(=O)C1CN=C(N)NC1.Cl` (stereo unspecified): the PI metabolism in the assay listed under Rattus norvegicus is recorded as 150%. The same compound showed an IC50 in assay [1] of 31 µM. In the case of `C#CCOC(=O)C1CN=CNC1.Cl` (stereo unspecified), in the assay filed under Rattus norvegicus, the PI metabolism was 230%. As to `COC(=O)C1CCC(N)=NC1.Cl` (stereo unspecified), in the assay listed under Rattus norvegicus, the PI metabolism worked out at 260%. For the same compound, the IC50 in assay [1] is 10 µM.

On to `CCCOC(=O)C1CN=CNC1.Cl` (stereo unspecified), for which the PI metabolism in the assay listed under Rattus norvegicus is 7.1%. For the compound `C[N+](C)(C)CCOC(N)=O.[Cl-]` [CARBACHOL], the PI metabolism in the assay listed under Rattus norvegicus came out at 470%. For the compound `CCCOC(=O)C1CN=C(N)NC1.Cl` (stereo unspecified), in the assay listed under Rattus norvegicus, the PI metabolism was determined as 4.3%. The same compound returned a 50% inhibitory concentration (IC50) in assay [1] of 4.8 µM. On the same counts, the results for `CCOC(=O)C1CN=C(N)NC1.Cl` (stereo unspecified) are 28% and 8.2 µM.

On to `COC(=O)C1CCN=C(N)C1.Cl` (stereo unspecified), for which, in the assay listed under Rattus norvegicus, the PI metabolism is 9%. The IC50 in assay [2] was found to be 120 µM.

For the compound `COC(=O)C1CCCC(N)=N1.Cl` (stereo unspecified), the PI metabolism in the assay listed under Rattus norvegicus is on record as 8.1%. In addition, the IC50 in assay [2] turned out to be 250 µM.

The record behind these values is ChEMBL document CHEMBL1127441, “Design, synthesis, and neurochemical evaluation of 2-amino-5-(alkoxycarbonyl)-3,4,5,6-tetrahydropyridines and 2-amino-5-(alkoxycarbonyl)-1,4,5,6-tetrahydropyrimidines as M1 muscarinic receptor agonists” (J Med Chem, 1994).
